Active and inactive are the calls of the source. No cut-off for these calls is given here. Residues, ends and D or L forms follow the SMILES beside them.
How the values were obtained:
J774.A1 [1] = assay: Antiinflammatory activity in mouse J774A1 cells assessed as inhibition of LPS-stimulated IL6 stimulation after 4 hrs by ELISA; format: functional
How it was run: (§1)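 Murine macrophage J774A.1 cells in RPMI1640 with 10% heat-inactivated FBS, glutamine, pyruvate, nonessential amino acids, HEPES and 2-mercaptoethanol. Peptides, dissolved in DMSO, added for 1 h at 37 °C before LPS (0.1 µg/mL) for a further 4 or 6 h. IL-6 or TNF-α in supernatant measured by sandwich ELISA: biotinylated detection antibody, avidin-HRP, ABTS substrate, OD 405 nm.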

J774.A1 [2] = assay: Antiinflammatory activity in mouse J774A1 cells assessed as inhibition of LPS-stimulated TNFalpha stimulation after 4 hrs by ELISA; format: functional, cell-based; how it was run: as §1

| SMILES | Activity (J774.A1 [1]) | Activity (J774.A1 [2]) | Activity (J774.A1 [1]; record 2) [%] |
| --- | --- | --- | --- |
| CC(C)C[C@@H]1NC(=O)[C@H](C(C)C)NC(=O)CNC(=O)[C@H](C)NC(=O)[C@@H]2CCCN2C(=O)[C@H](Cc2ccc(O)cc2)NC(=O)[C@H](Cc2ccc(O)cc2)NC(=O)[C@H](CO)NC1=O (cyclo(AGVLSYYP)) | Active | Active |  |
| CC[C@H](C)[C@@H]1NC(=O)[C@@H]2CCCN2C(=O)[C@H](CC(C)C)NC(=O)[C@H](CCSC)NC(=O)[C@H](C)NC(=O)[C@H]([C@@H](C)O)NC(=O)[C@H](CCC(N)=O)NC(=O)[C@@H]2CCCN2C1=O (cyclo(AMLPIPQT)) | Active | Active |  |
| COc1ccc(C[C@@H]2NC(=O)[C@H](Cc3ccc(O)cc3)NC(=O)[C@H](CO)NC(=O)[C@H](CC(C)C)NC(=O)[C@H](C(C)C)NC(=O)CNC(=O)CNC(=O)[C@@H]3CCCN3C2=O)cc1 (cyclo(GGVLSYY(Me)P)) | Active | inactive | 25 |
| CC(C)C[C@@H]1NC(=O)[C@H](C(C)C)NC(=O)[C@H](C)NC(=O)CNC(=O)[C@@H]2CCCN2C(=O)[C@H](Cc2ccc(O)cc2)NC(=O)[C@H](Cc2ccc(O)cc2)NC(=O)[C@H](CO)NC1=O (cyclo(AVLSYYPG)) | Active |  |  |
| CC[C@@H](C)[C@@H]1NC(=O)[C@@H]2CCCN2C(=O)[C@H](CC(C)C)NC(=O)[C@H](C)NC(=O)CNC(=O)[C@H]([C@@H](C)O)NC(=O)[C@H](CCC(N)=O)NC(=O)[C@@H]2CCCN2C1=O | Active | Active |  |
